This is a sample that favours compounds with a hit; in the whole collection about 3.3% have one here.
MBD2 DNA inh = blocks human MBD2 binding to methylated DNA; TR-FRET, MBD2 binding to methylated oligonucleotide; inhibition, % at 4.4 µM; 370,000 tested, 0.31% active; AID 686964; in the data active = inhibition above about 13%
SIAE primary = inhibitors of human sialic acid acetylesterase SIAE; Q9HAT2; SIAE FP-Rh probe binding, fluorescence polarization; inhibition, % at 9.66 µM; 370,000 tested, 0.69% active; AID 1053197;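 active = inhibition above a cutoff: mean of compounds within the control limits plus 3 SD of those, cut at about 17% in these data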;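 note: 0% = plate median of compound wells and 100% = probe without SIAE protein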
PRMT1 inh = blocks human protein arginine methyltransferase 1; Q99873; inhibition, % at 2.79 µM; 370,000 tested, 1.3% active; recombinant PRMT1, activity-based probe fluorescence polarization;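 active = inhibition above about 21% made by adding two undisclosed values, limit read from the data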
LEDGF integ inh = blocks HIV-1 LEDGF/p75-dependent DNA integration; TR-FRET IN-LEDGF/p75 DNA integration, Eu/Cy5; inhibition, % at 3.7 µM; 370,000 tested, 0.64% active; AID 743269;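 active = inhibition above the screen-wide mean plus 3 SD, cut at about 13% in these data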;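 note: signal is the Cy5 over europium emission ratio at 671 and 618 nm; 0% = plate median of compound wells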
UHRF1 binding = blocks human UHRF1 binding to methylated DNA | UHRF1 binding to methylated oligo, TR-FRET | inhibition, % at 4.4 µM | 370,000 tested, 0.75% active | AID 687016; in the data active = inhibition above about 21%;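 note: UHRF1 SRA domain binding a hemimethylated CpG hairpin DNA probe; 0% = median of test compound wells and 100% = reference inhibitor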
TDP2 absorb = TDP2 (human) inhibition, absorbance primary screen | inhibition, % at 12.8 µM | recombinant TDP2, T5PNP hydrolysis, p-nitrophenol absorbance 415 nm | O95551 | 370,000 tested, 0.34% active;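 active = inhibition above the mean of all tested compounds plus 3 SD, set per campaign, cut at about 25% in these data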;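 note: 0% = DMSO with enzyme and 100% = buffer with substrate but no TDP2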
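Incubation: 2 h at 37 °C; Test system: recombinant human TDP2; Quantity: enzyme 120 nM; Read-out basis: percent inhibition; Medium: 50 mM Tris-HCl pH 7.5 with Mg2+, KCl, DTT, BSA; Repeats: single replicate; Compound: 12.8 µM single point, 1% DMSO; Signal: epi absorbance; Reagent: 5 mM T5PNP chromogenic substrate; Benchmarks: no-enzyme high, DMSO-plus-enzyme low.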
SIAE confirm = confirmation of human SIAE inhibitors; inhibition, % at 9.66 µM; AID 1117263; 2,300 tested, 13% active; shares compounds with SIAE primary; SIAE FP-Rh activity-based probe, fluorescence polarization;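 active = mean inhibition of the replicates above the hit cutoff set in the primary screen, cut at about 17% in these data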;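 note: 0% = SIAE with DMSO and probe and 100% = probe without SIAE; inhibitors lower polarization as more probe stays unbound to SIAE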
* = called active by the depositor; · = not tested or not shown; + = active, no number.

SMILES	MBD2 DNA inh	SIAE primary	PRMT1 inh	LEDGF integ inh	UHRF1 binding	TDP2 absorb	SIAE confirm
CCCCC(=O)NCCNC(=O)c1cc(OCC(F)(F)F)ccc1OCC(F)(F)F	-4	26*	-1	4	2	3	4
CC(/C=C\c1ccccc1)=C/C(=O)O	2	-8	1	-5	0	-10	·
CC(=O)c1c(C)[nH]c(C(=O)NCc2ccccc2)c1C	3	26*	-2	1	6	1	-1
Cc1ccc(NC(=O)NNC(=O)c2cc3ccccc3cc2O)c(C)c1	-6	22*	-1	2	0	9	-4
CCOC(=O)C1=C(c2ccccc2)NC(=O)NC1c1cc(Cl)c(O)c(OC)c1 (stereo not drawn)	-1	5	3	-4	-4	2	·
CCCCNC(=O)C[C@H]1C[C@@]2(C(=O)OC)C(=C[C@H](C3CCCC3)O[C@@H]2C)N(CCC2=CCCCC2)C1=O	1	3	-1	-3	1	2	·
Cc1ccc(Cl)cc1NC(=O)CN1C(=O)NC2(CCCCCC2)C1=O	3	45*	1	-1	0	2	2
COc1ccccc1Cc1c(-c2ccc(C)cc2)nc2ccc(C)cn12	3	-3	-6	6	14	-8	·
O=C(NC1CCCCN(Cc2cccc(Cl)c2)C1=O)c1cccc(F)c1 (stereo not drawn)	0	-5	1	0	5	-3	·
COc1cc(OC)c(OC)cc1/C=N/NC(=O)C[n+]1ccccc1	-5	49*	-1	0	4	-7	-2
COc1ccc(C(=O)Oc2ccc3c(C)cc(=O)oc3c2C(C)=O)cc1	-5	17*	1	2	-1	-5	-1
CCn1c2ccccc2c2cc(NC(=O)c3ccccc3[N+](=O)[O-])ccc21	3	21*	-1	2	2	1	10
CC/C(Cc1ccccc1)=N/NC(=O)c1cccc(Br)c1	2	18*	-2	-1	-1	0	0
CC(C)c1ccc(NC(=O)COC(=O)CC2CCCC2)cc1	-7	20*	3	1	-3	2	-1
Cc1ccc(S(=O)(=O)N2C(N)=C(C(=O)NCc3ccc(Br)cc3)C(c3ccc(Cl)cc3)C2C(=O)c2ccccc2)cc1 (stereo not drawn)	-3	-11	-4	2	-5	12	·
O=[n+]1cc(-c2ccc(Cl)cc2)n([O-])c2c1CCC2	-6	0	3	-2	-1	16	·
CC(C)C(=O)N[C@H]1[C@H](O)CCC[C@]12C(=O)N(Cc1ccccc1)c1ccccc12	3	-2	0	-3	-1	0	·
COc1cccc(NC(=O)CN(C)C(=O)C2=COCCO2)c1	4	18*	-1	-1	3	-17	4
COc1ccc(OCCSc2nc3ccccc3n2CC(=O)O)cc1	4	5	0	-2	3	-6	·
C/C(=N\Nc1ccc(S(=O)(=O)Nc2ccccc2)cc1[N+](=O)[O-])c1ccc(N2CCOCC2)cc1	5	3	3	-3	1	0	·
Cc1ccc2c(c1)N(CCCC(=O)N(C)Cc1ccccc1F)C(=O)CO2	3	8	-4	4	4	-8	·
C=CCOc1ccc(Br)cc1/C=C1/SC(=Nc2ccc(C(=O)O)cc2)NC1=O	2	-22	4	-2	1	2	·
COc1ccc(C2Nc3cccc4cccc(c34)N2)cc1	0	25*	2	0	-7	1	11
CCCCNC(=O)C[C@H]1C[C@@]2(C(=O)OC)C(=C[C@H](C3CCCC3)O[C@@H]2C)N(Cc2ccc(Cl)cc2Cl)C1=O	-1	-1	3	-4	1	-2	·
O=C(COC(=O)C1COc2ccccc2O1)NC(=O)NC1CCCCC1 (stereo not drawn)	7	47*	2	4	3	-3	-3
SMILES	MBD2 DNA inh	SIAE primary	PRMT1 inh	LEDGF integ inh	UHRF1 binding	TDP2 absorb	SIAE confirm
O=C(O)COc1ccccc1/C=N/NC(=O)c1cc2ccccc2cc1O	6	48*	18	-6	1	-7	53*
CCc1nnc(NC(=O)CCc2c[nH]c3ccccc23)s1	2	18*	1	-4	-2	4	5
Cc1nc2ccc(N=NC3=C(O)CCCC3=O)cc2s1	-13	6	2	3	8	-10	·
CN1c2ccccc2C2(C)CCCC3=Cc4cc([N+](=O)[O-])cc([N+](=O)[O-])c4OC312 (stereo not drawn)	3	52*	1	3	3	3	-7
C/C(=N\NC(=S)NC(C)C)c1cccc([N+](=O)[O-])c1	1	20*	-1	-4	0	7	-1
COC(=O)C1CN(Cc2ccccc2)CCS(=O)(=O)N1Cc1ccc(F)cc1 (stereo not drawn)	4	3	-3	0	-4	14	·
COc1ccc(NC(=O)Nc2cccs2)cc1OC	1	18*	2	-2	-1	10	8
CN(C)c1ccc(-c2nc3cnccn3c2Nc2ccc3c(c2)OCCO3)cc1	4	7	4	-7	-1	8	·
Cc1nc(C)c(-c2csc(Nc3cccc(O)c3)n2)s1	1	1	4	-1	1	4	·
Cn1cccc1/C=N/NC(=O)c1cc2ccccc2cc1O	-1	17*	-4	-3	-4	-9	1
Cc1ccc2c(c1)N(CCCC(=O)NCc1ccc(F)cc1)C(=O)CO2	3	7	3	-2	1	3	·
CN1C(=O)[C@H]2[C@@H](/C=C/c3ccccc3)N3C(=O)CN(Cc4ccccc4)C(=O)[C@@]3(C)[C@H]2C1=O	3	-4	2	-5	4	3	·
CC1=C2N=C(N)N(Cc3ccccc3)C(Cc3ccccc3)C2n2c(=O)n(-c3ccccc3)c(=O)n2C1 (stereo not drawn)	0	6	2	2	-1	-4	·
COc1ccc(NC(=O)N(C)C[C@H]2Oc3ccc(NC(=O)Nc4c(C)noc4C)cc3C(=O)N([C@H](C)CO)C[C@@H]2C)cc1	-2	3	1	0	0	1	·
CN(/N=C/c1ccc(O)cc1O)c1ncc(C(F)(F)F)cc1Cl	-4	19*	0	2	-1	13	2
COc1ccc(OCCCC(=O)OC(C)C(=O)Nc2ccc(NC(C)=O)cc2)cc1 (stereo not drawn)	2	-2	0	1	-2	4	·
CN(C)c1ccc(CN(CC2CCCO2)C(=O)c2cc3ccccc3o2)cc1 (stereo not drawn)	0	20*	0	2	-1	5	-1

Source: PubChem (The Scripps Research Institute Molecular Screening Center)
